Reference: ChEMBL document CHEMBL3739331, “Synthesis and Bioactivities of Kanamycin B-Derived Cationic Amphiphiles” (J Med Chem, 2015)
In brackets after ≈: the same amount, converted by molar mass. Activity calls are given as the source filed them. No cut-off for these calls is given here.

Columns and labels:
Candida albicans [1] = experiment: Antifungal activity against azole-resistant Candida albicans ATCC 10231 after 48 hrs by microbroth dilution method; type: functional; settings: ATCC 10231, 48 h
Method in brief: (§1)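 Yeast MIC by broth microdilution, run in duplicate. The aminoglycoside compounds are read as MIC-0 (complete inhibition). Azoles are read as MIC-2 (50% inhibition).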

Candida albicans [2] = experiment: Antifungal activity against azole-resistant Candida albicans ATCC 64124 after 48 hrs by microbroth dilution method; type: functional; settings: ATCC 64124, 48 h; method in brief: as §1
Candida albicans [3] = experiment: Antifungal activity against azole-susceptible Candida albicans ATCC MYA-2876 after 48 hrs by microbroth dilution method; type: functional; settings: ATCC MYA-2876, 48 h; method in brief: as §1
Candida albicans [4] = experiment: Antifungal activity against azole-resistant Candida albicans ATCC 90819 after 48 hrs by microbroth dilution method; type: functional; settings: ATCC 90819, 48 h; method in brief: as §1
Candida albicans [5] = experiment: Antifungal activity against azole-resistant Candida albicans MYA-1237 after 48 hrs by microbroth dilution method; type: functional; settings: MYA-1237, 48 h; method in brief: as §1
Candida albicans [6] = experiment: Antifungal activity against azole-resistant Candida albicans MYA-1003 after 48 hrs by microbroth dilution method; type: functional; settings: MYA-1003, 48 h; method in brief: as §1
Aspergillus nidulans = experiment: Antifungal activity against Aspergillus nidulans ATCC 38163 after 48 hrs by microbroth dilution method; type: functional; settings: ATCC 38163, 48 h
Method in brief: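 Filamentous fungus MIC by broth microdilution, run in duplicate. All compounds are read as MIC-0 (complete inhibition).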

[7] = Hemolytic activity against mouse RBC at 100 to 500 ug/ml after 60 mins; type: ADME, cell-based; settings: erythrocyte, 1 h
A549 = experiment: Cytotoxicity against human A549 cells after 24 hrs by resazurin assay; type: cell-based; settings: human, a549, 24 h
[8] = Cytotoxicity against human BEAS2B cells after 24 hrs by resazurin assay; type: cell-based, BEAS-2B; settings: human, beas-2b
Klebsiella pneumoniae = experiment: Antibacterial activity against Klebsiella pneumoniae ATCC 27736 by microdilution method; type: functional
Method in brief: (§2)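 Broth microdilution MIC against the named bacterial strain, reported in μg/mL; each determination run at least in duplicate.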

[9] = Activity of AAC(3)-4 (unknown origin) assessed as compound acetylation activity by Ellman's method
Bacillus subtilis = experiment: Antibacterial activity against Bacillus subtilis 168 by microdilution method; type: functional; settings: subsp. subtilis str. 168; method in brief: as §2
Listeria monocytogenes = experiment: Antibacterial activity against Listeria monocytogenes ATCC 19115 by microdilution method; type: functional; method in brief: as §2
[10] = tested on: Mycolicibacterium smegmatis; experiment: Antibacterial activity against Mycobacterium smegmatis MC2 155 by microdilution method; type: functional; settings: str. MC2 155
Method in brief: (§3)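 Broth microdilution MIC, in μg/mL, against a panel of Gram-positive and Gram-negative strains. Run at least in duplicate.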

Staphylococcus aureus [11] = experiment: Antibacterial activity against Staphylococcus aureus ATCC 29213 by microdilution method; type: functional; method in brief: as §2
Staphylococcus aureus [12] = experiment: Antibacterial activity against Staphylococcus aureus NRS385 (USA 300) by microdilution method; type: functional; method in brief: as §3
[13] = tested on: Staphylococcus epidermidis; experiment: Antibacterial activity against Staphylococcus epidermidis ATCC 12228 by microdilution method; type: functional; method in brief: as §2
Acinetobacter baumannii = experiment: Antibacterial activity against Acinetobacter baumannii ATCC 19606 by microdilution method; type: functional; method in brief: as §2
Enterobacter cloacae = experiment: Antibacterial activity against Enterobacter cloacae ATCC 13047 by microdilution method; type: functional; method in brief: as §2
Escherichia coli = experiment: Antibacterial activity against Escherichia coli MC1061 by microdilution method; type: functional; method in brief: as §3
Salmonella enterica = experiment: Antibacterial activity against Salmonella enterica ATCC 14028 by microdilution method; type: functional; method in brief: as §2
[14] = tested on: Bacillus subtilis subsp. subtilis str. 168; experiment: Activity of Bacillus subtilis 168 APH(2'')-1a assessed as compound phosphorylation activity by Ellman's method
[15] = Activity of AAC(6')-1e/APH(2'')-1a (unknown origin) assessed as compound acetylation activity by Ellman's method
Serratia marcescens = experiment: Activity of Serratia marcescens AAC(6')-2d assessed as compound acetylation activity by Ellman's method
[16] = tested on: Mycobacterium tuberculosis; experiment: Activity of Mycobacterium tuberculosis AAC(2')-1c assessed as compound acetylation activity by Ellman's method
[17] = tested on: Mycobacterium tuberculosis; experiment: Activity of Mycobacterium tuberculosis Eis assessed as compound acetylation activity by Ellman's method
Candida albicans [18] = experiment: Antifungal activity against azole-susceptible Candida albicans ATCC MYA-2310 after 48 hrs by microbroth dilution method; type: functional; settings: ATCC MYA-2310, 48 h; method in brief: as §1
Staphylococcus aureus [19] = experiment: Antibacterial activity against methicillin-resistant Staphylococcus aureus by microdilution method; type: functional; method in brief: as §3
Staphylococcus aureus [20] = experiment: Antibacterial activity against Staphylococcus aureus NRS382 (USA 100) by microdilution method; type: functional; method in brief: as §2
Staphylococcus aureus [21] = experiment: Antibacterial activity against Staphylococcus aureus NRS383 (USA 200) by microdilution method; type: functional; method in brief: as §2
Staphylococcus aureus [22] = experiment: Antibacterial activity against Staphylococcus aureus NRS22 (USA 600) by microdilution method; type: functional; method in brief: as §2
Enterococcus = experiment: Antibacterial activity against vancomycin-resistant Enterococcus by microdilution method; type: functional; method in brief: as §3
Pseudomonas aeruginosa = experiment: Antibacterial activity against Pseudomonas aeruginosa ATCC 27853 by microdilution method; type: functional; method in brief: as §2

Row | Structure (SMILES) | MIC (Aspergillus nidulans) | Activity [7] | Activity (A549) | Activity [8] | MIC (Klebsiella pneumoniae) | Activity [9] | MIC (Bacillus subtilis) | MIC (Listeria monocytogenes) | MIC [10] | MIC (Staphylococcus aureus [11]) | MIC (Staphylococcus aureus [12]) | MIC [13] | MIC (Acinetobacter baumannii) | MIC (Enterobacter cloacae) | MIC (Escherichia coli) | MIC (Salmonella enterica) | Activity [14] | Activity [15] | Activity (Serratia marcescens) | Activity [16] | other results
1 | CCC(C)n1ncn(-c2ccc(N3CCN(c4ccc(OCC5COC(Cn6cncn6)(c6ccc(Cl)cc6Cl)O5)cc4)CC3)cc2)c1=O (stereo not drawn) [ITRACONAZOLE] | ≤ 1.95 µg/mL |  |  |  |  |  |  |  |  |  |  |  |  |  |  |  |  |  |  |  | MIC50 (Candida albicans [1]): 0.5 µg/mL (≈ 0.709 µM); MIC50 (Candida albicans [2]): > 62.5 µg/mL; MIC50 (Candida albicans [3]): 7.8 µg/mL (≈ 11.1 µM); MIC50 (Candida albicans [4]): 31.2 µg/mL (≈ 44.2 µM); MIC50 (Candida albicans [5]): 31.2 µg/mL (≈ 44.2 µM); MIC50 (Candida albicans [6]): 31.2 µg/mL (≈ 44.2 µM)
2 | CCCCCCCCCCSC[C@@H]1O[C@@H](O[C@@H]2[C@@H](O)[C@H](O[C@@H]3O[C@@H](CN)[C@H](O)[C@@H](O)[C@@H]3N)[C@@H](N)C[C@H]2N)[C@@H](O)[C@H](N)[C@H]1O (stereo in doubt) | ≤ 1.95 µg/mL | Non-toxic | Non-toxic | Non-toxic | > 128 µg/mL | inactive | 128 µg/mL (≈ 200 µM) | 2 µg/mL (≈ 3.13 µM) | 8 µg/mL (≈ 12.5 µM) | 16 µg/mL (≈ 25 µM) | 32 µg/mL (≈ 50 µM) | > 128 µg/mL | > 128 µg/mL | > 128 µg/mL | > 128 µg/mL | > 128 µg/mL | inactive | inactive | inactive | inactive | Activity [17]: inactive; MIC (Candida albicans [1]): 125 µg/mL (≈ 195 µM); MIC (Candida albicans [2]): 125 µg/mL (≈ 195 µM); MIC (Candida albicans [3]): 125 µg/mL (≈ 195 µM); MIC (Candida albicans [4]): 125 µg/mL (≈ 195 µM); MIC (Candida albicans [18]): 62.5 µg/mL (≈ 97.7 µM); MIC (Candida albicans [5]): 125 µg/mL (≈ 195 µM); MIC (Candida albicans [6]): 125 µg/mL (≈ 195 µM)
3 | CCCCCCCCCCCCCCSC[C@H]1O[C@H](O[C@@H]2[C@@H](O)[C@H](O[C@H]3O[C@H](CN)[C@@H](O)C[C@H]3N)[C@@H](N)C[C@H]2N)[C@H](O)[C@@H](N)[C@@H]1O | 7.8 µg/mL (≈ 11.5 µM) |  |  |  |  |  |  |  |  |  |  |  |  |  |  |  |  |  |  |  | 
4 | CCCCCCCCSC[C@@H]1O[C@@H](O[C@@H]2[C@@H](O)[C@H](O[C@@H]3O[C@@H](CN)[C@H](O)[C@@H](O)[C@@H]3N)[C@@H](N)C[C@H]2N)[C@@H](O)[C@H](N)[C@H]1O (stereo in doubt) | 15.6 µg/mL (≈ 25.5 µM) | Non-toxic | Non-toxic | Non-toxic | > 128 µg/mL | inactive | > 128 µg/mL | 8 µg/mL (≈ 13.1 µM) | 64 µg/mL (≈ 105 µM) | 64 µg/mL (≈ 105 µM) | 128 µg/mL (≈ 209 µM) | > 128 µg/mL | > 128 µg/mL | > 128 µg/mL | > 128 µg/mL | > 128 µg/mL | inactive | inactive | inactive | inactive | MIC (Staphylococcus aureus [19]): 128 µg/mL (≈ 209 µM); MIC (Staphylococcus aureus [20]): 128 µg/mL (≈ 209 µM); MIC (Staphylococcus aureus [21]): 64 µg/mL (≈ 105 µM); MIC (Staphylococcus aureus [22]): 64 µg/mL (≈ 105 µM); MIC (Enterococcus): 128 µg/mL (≈ 209 µM); MIC (Pseudomonas aeruginosa): 64 µg/mL (≈ 105 µM); Activity [17]: inactive; MIC (Candida albicans [1]): > 125 µg/mL; MIC (Candida albicans [2]): > 125 µg/mL; MIC (Candida albicans [3]): > 125 µg/mL; MIC (Candida albicans [4]): > 125 µg/mL; MIC (Candida albicans [18]): > 125 µg/mL; MIC (Candida albicans [5]): > 125 µg/mL; MIC (Candida albicans [6]): > 125 µg/mL
5 | NC[C@H]1O[C@H](O[C@H]2[C@H](O)[C@@H](O[C@H]3O[C@H](CO)[C@@H](O)[C@H](N)[C@H]3O)[C@H](N)C[C@@H]2N)[C@H](O)[C@@H](O)[C@@H]1O [KANAMYCIN] |  |  |  |  | 16 µg/mL (≈ 33 µM) |  | 2 µg/mL (≈ 4.13 µM) | 128 µg/mL (≈ 264 µM) | ≤ 0.25 µg/mL | > 128 µg/mL | > 128 µg/mL | 1 µg/mL (≈ 2.06 µM) | 4 µg/mL (≈ 8.26 µM) | 2 µg/mL (≈ 4.13 µM) | 8 µg/mL (≈ 16.5 µM) | 16 µg/mL (≈ 33 µM) |  |  |  |  | MIC (Staphylococcus aureus [19]): 128 µg/mL (≈ 264 µM); MIC (Staphylococcus aureus [20]): > 128 µg/mL; MIC (Staphylococcus aureus [21]): > 128 µg/mL; MIC (Staphylococcus aureus [22]): > 128 µg/mL; MIC (Enterococcus): > 128 µg/mL; MIC (Pseudomonas aeruginosa): > 128 µg/mL
6 | CCCCCCCCCCCCSC[C@H]1O[C@H](O[C@@H]2[C@@H](O)[C@H](O[C@H]3O[C@H](CN)[C@@H](O)C[C@H]3N)[C@@H](N)C[C@H]2N)[C@H](O)[C@@H](N)[C@@H]1O | 7.8 µg/mL (≈ 12 µM) |  |  |  |  |  |  |  |  |  |  |  |  |  |  |  |  |  |  |  | 
